Fewer inactive variants are shown than the library holds.
B1: tRNA (parent)
chain: GUUCCGUUGGCGUAAUGGUAACGCGUCUCCCUCCUAAGGAGAAGACUGCGGGUUCGAGUCCCGUACGGAACG

Variants of: B1
Assay: yeast fitness relative to wild type (ratio to wild type); higher = fitter; tRNA-Arg(CCU), competitive growth, 37 C, YPD
How it was run: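 Changes in genotype frequencies gave Darwinian fitness relative to wild type. Frequencies were read by 100-nucleotide paired-end sequencing of gene amplicons before and after pooled Saccharomyces cerevisiae strains, carrying tRNA-Arg(CCU) gene variants at the native locus, were competed in YPD at 37°C for 24 hours in six replicates. A genotype was kept only with ≥ 100 starting reads, and estimates < 0.5 were set to 0.5.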

Row | Variant | yeast fitness
1 | GUUCCGUUAGCGUAAUGGUAACGCGUCUCCCUCCUGAGGAGAAGACUGCGGGUUCGAGUCCCGUAUGGAACG [G9A A36G C66U] | 0.77
2 | GUUCCGUUAGCGUAGUGGUUACGCGUCCCCCUCCUAAGGAGAAGUCUGCGGGUUCGAGUCCCGUACGGAACG [G9A A15G A20U U28C A45U] | ≤ 0.5
3 | GUUCCGUGGGCGUAAUGGUAACGCGUCUCCCCCGUAAGGAGAAGACUGCGGGUUCGAGUCCCGUACGAAACG [U8G U32C C34G G68A] | 0.598
4 | GUUCCGUUAGCGUAUUGGUAAAGCAUCUCCCUCCUAAGGAGAAGACUACGGGUUCGAGUCCCGUACGGAACG [G9A A15U C22A G25A G48A] | ≤ 0.5
5 | GUUCCGUGGGCGUAAUGGUAACGCGUCGCCCUCAUAAGGAGAAGACUGCGGGUUCGAGUCCCGUACGGAACG [U8G U28G C34A] | ≤ 0.5
6 | GUUCCGUUAGCGUAAUGGUAUCGCGUCUCCCUCCUAAGGAGAAGACUGCGGGUUCGAGUCCCGUAGGGAACG [G9A A21U C66G] | ≤ 0.5
7 | GUUCCGUGGGCGUAAUGGUAACGCGUCUCCCCGCUAAGGAGAAGACUGCGGGUUCGAGUCACGUAUGGAACG [U8G U32C C33G C61A C66U] | ≤ 0.5
8 | GUUCCGUUAGCGUCAUGGUAACGCGUUUCCCUCCUAAGGAGAAGAUUGCGGCUUCGAGUCCCGUACGGAACG [G9A A14C C27U C46U G52C] | 0.53
9 | GUUCCGUUAGCGUAAUGGUAACGCGUCUCCCUCCUCAGGAGAAGCCUGCGGGUUCGAGUCCCAUACGGAACG [G9A A36C A45C G63A] | ≤ 0.5
10 | GUUCCGUUAGCGUAUUGGUGACGCGUCUCCCUCCUAAGGAGAAGACUGCGGGUUCGAGUCCCGUACGGAACG [G9A A15U A20G] | 0.503
11 | GUUCCGUUAGCGUAAUGGUAGCGCGUCUCCCUCCUAAGGAGAAGACUGCGGGUUCGACUCCCGUACGGACCG [G9A A21G G58C A70C] | ≤ 0.5
12 | GUUCCGUUAGCGUAGUGGUAACGCGUCUCCCUCCUAAGGAGCAGACUGCGGGUUCGAGUCCUGUACGGAACG [G9A A15G A42C C62U] | ≤ 0.5
13 | GUUCCGUUAGCGUAAUGGUUUCGCGUCUCCCUCCUAAGGAGAAGACUGCGGGUUCGAGUCCCGUACGGAACG [G9A A20U A21U] | ≤ 0.5
14 | GUUCCGUUAGCGUAAUGGUAUCGCGUCUCCCUCCUAAGCAGAAGACUGCGGGUUCGAGUCCCGUACGGAACG [G9A A21U G39C] | ≤ 0.5
15 | GUUCCGUGGGCGUAAUGGUAACGCGUCUCCCUCCGAAGGAGAAGACUGCGGGUUGGAGUCCCGUACGGAACG [U8G U35G C55G] | ≤ 0.5
16 | GUUCCGUUAGCGUGAUGGUAACGCGUCUCCCUCCUAGGGAGAAGACUGCGGGUUCGAGUCCCGUACGGAACG [G9A A14G A37G] | 0.624
17 | GUUCCGUUAGCGUAAUGGUGACGCGUCUCCCUCCUAAGGAGAAGACUGUGGGUUCGAGUCCCGUACGGAACG [G9A A20G C49U] | 0.847
18 | GUUCCGUUAGCGUAUUGGUAACGCGUCUCCCUCCUAAGGAAAAGACUGCGGGUUCGAGUCCCGUACGGAACG [G9A A15U G41A] | ≤ 0.5
19 | GUUCCGUUAGCGUAAUGGUAUCGCGUCCCCCUCCUAAGGAGAAAACUGCGGGUUGGAGUCCCGUACGGAACG [G9A A21U U28C G44A C55G] | ≤ 0.5

Row | Variant | yeast fitness
20 | GUUCCGUUAGCGUAAUGGUAUCGCGUCUCCCUCCUGAGGCGAAGACCGCGGGUUCGAGUCCCGUACGGAACG [G9A A21U A36G A40C U47C] | ≤ 0.5
21 | GUUCCGUUAGCGUAAUGGUAUCGCGUCUCCGUCCUAAGGAGAAGACUGCGGGUUCGAGUCCCAUAAGGAACG [G9A A21U C31G G63A C66A] | ≤ 0.5
22 | GUUCCGUUAGCGUAGAGGUAACCCGUCUCCCUCCUAAGGAGAAGACUGCGGGUUCGAGUCCCGUACGGAACG [G9A A15G U16A G23C] | ≤ 0.5
23 | GUUCCGUUAGCGUAAUGGUACCGCGUCUCCCUCAUAAGGAGAGGACUGCGGGUUCGAGUCCCGUACGGAACG [G9A A21C C34A A43G] | ≤ 0.5
24 | GUUCCGUUAGCGUACUGGUAACGCGUCUCCCUCCUAAGGAGAAGACUGCGGGUUCGAGUCCCGUACGGUACG [G9A A15C A69U] | 0.86
25 | GUUCCGUUAGCGUAAUGGUACCGCGUCUCCCUCCUAAGGAGAAGAGUGGGGGUUCGAGUCCCGUACGGAACG [G9A A21C C46G C49G] | ≤ 0.5
26 | GUUCCGUUAGCGUUAUGGUAACGCGUCUGCCUCAUAAGGAGAAGACUGCGGGUUCGAGUCCCGUACGGAACG [G9A A14U C29G C34A] | 0.55
27 | GUUCCGUUAGCGUAAUGGUAUCGCGUCUCCGUCCUAAGGAGAAGACUGCGGGUUCGAGUCCCGUACGGAACG [G9A A21U C31G] | 0.573
28 | GUUCCGUUAGCGUAAUGGUAACGCGUCUCCCUCCUCAAGAGAAGACUGCGGGUUCGAGUCCCGUACGGAACG [G9A A36C G38A] | ≤ 0.5
29 | GUUCCGUGGGCGUAAUGGUAACGCGUCUCCCUCCAAAGGAGAAGACUGCGGGUACGAGUCCCGUACGGAACG [U8G U35A U54A] | 0.548
30 | GUUCCGUUAGCGUAAUGGUAACGCGUCUCCCUCCUCAGGAGAAGCCUGCGGGUUCGAGUCCCGUACGGAACG [G9A A36C A45C] | 0.602
31 | GUUCCGUGGGCGUAAUGGUAACGCGUCCCCCUCCUAACGAGAAGACUGCGGGUUCGAGUCCUGUACGGAACG [U8G U28C G38C C62U] | ≤ 0.5
32 | GUUCCGUUAGCGUAAUGGUAACGCGUCUCCCUCCUCAGGAGAAGACUGAGGGUUUGGGUCCCGUACGGUACG [G9A A36C C49A C55U A57G A69U] | ≤ 0.5
33 | GUUCCGUGGGCGUAAUGGUAACGCGUCUCCCCGCUAAGGAGAUGACUCCGGGUUAGAGUCCCGUACGGAACG [U8G U32C C33G A43U G48C C55A] | ≤ 0.5
34 | GUUCCGUUAGCGUAUUGGUAACGCGUCUCCCUCCUAAGGAGAAGUCUGCGGGUUCGAGUCCCGUACGGAACG [G9A A15U A45U] | 0.533
35 | GUUCCGUUAGCGUAAUGGUGACGCGUCUCCCUCCUAAGGAGCAGACUGCGGCUACGAGUCCCGUACGGAACG [G9A A20G A42C G52C U54A] | ≤ 0.5
36 | GUUCCGUUAGCGUCAUGGUAACGCCUCUCCCUCCUAAGGAGAAGACUGCGGGUUCAAGUCCCGUACGGAACG [G9A A14C G25C G56A] | 0.579
37 | GUUCCGUUAGCGUAAUGGUAGCGCGUCUGCCUCGUAAGGAGAAGACUGCGGGUUCGUGUCCGGUACGGAACG [G9A A21G C29G C34G A57U C62G] | ≤ 0.5
